PAFAH1B3 FP inh: blocks human PAF acetylhydrolase 1B catalytic subunit 3; Q15102; recombinant PAFAH1B3, FP-rhodamine probe, fluorescence polarization; inhibition, % at 3.39 µM; actives 0.28% (n = 340,000);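 active = inhibition above the screen-wide average of all tested compounds plus 3 SD, cut at about 25% in these data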
pPAFAH FP inh: pPAFAH (human) enzyme inhibition. recombinant pPAFAH, FP-rhodamine probe fluorescence polarization. actives 1.5% (n = 330,000). inhibition, % at 3.39 µM. Q13093. AID 463082;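 active = inhibition above the mean inhibition across the screen plus 3 SD, cut at about 25% in these data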;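 note: inhibitors block binding of the rhodamine activity-based probe so polarization drops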
Target sequence (Q13093 whole entry, looked up): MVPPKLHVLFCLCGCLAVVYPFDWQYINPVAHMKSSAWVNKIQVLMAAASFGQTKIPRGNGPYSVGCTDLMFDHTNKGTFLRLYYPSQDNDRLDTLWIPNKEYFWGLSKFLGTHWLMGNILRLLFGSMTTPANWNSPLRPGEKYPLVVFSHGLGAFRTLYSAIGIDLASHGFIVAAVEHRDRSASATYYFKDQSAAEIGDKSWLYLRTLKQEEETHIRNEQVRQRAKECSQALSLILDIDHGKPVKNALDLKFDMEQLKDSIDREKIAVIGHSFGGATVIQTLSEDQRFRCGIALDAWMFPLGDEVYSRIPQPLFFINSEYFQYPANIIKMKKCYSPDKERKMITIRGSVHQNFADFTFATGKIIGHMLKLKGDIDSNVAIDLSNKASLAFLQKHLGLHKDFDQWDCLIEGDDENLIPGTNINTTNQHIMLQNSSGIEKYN
PAFAH2 inh: PAFAH2 (human) inhibition | inhibition, % at 3.39 µM | actives 0.99% (n = 340,000) | Q99487 | recombinant PAFAH2, FP-rhodamine activity probe, fluorescence polarization;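 active = inhibition above the mean over all tested compounds plus 3 SD, cut at about 30% in these data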;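 note: inhibitors block probe labeling of enzyme so polarization drops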
PAFAH1B2 FP inh: PAFAH1B2 (human) inhibition | recombinant PAFAH1B2, FP-rhodamine activity probe, fluorescence polarization | inhibition, % at 3.39 µM | actives 1.2% (n = 340,000) | AID 492953;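 active = inhibition above the mean of all tested compounds plus 3 SD, cut at about 24% in these data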
RBBP9 inh: human RBBP9 hydrolase inhibition. O75884. recombinant RBBP9, FP-Rh probe fluorescence polarization. inhibition, % at 7.94 µM. actives 0.2% (n = 220,000). AID 1515;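 active = inhibition above the campaign mean of all tested compounds plus 3 SD, cut at about 14% in these data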
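Controls: DMSO-treated enzyme wells and wells lacking RBBP9 | Material: RBBP9 protein | Technique: Fluorescence polarization | Replication: Single well per compound, no replicates | Buffer or medium: Tris-NaCl-Pluronic buffer, pH 8.0 | Timing: 30 min compound preincubation, 45 min probe labeling, 25 °C | Read-out basis: Percent inhibition from mP, scaled between DMSO and no-protein wells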
Each line names hits and unclear results; the compound was inactive in the other large screens. A selection: hits, their analogues and other compounds. The true share with any hit is near 2.7%.

COc1cc(NC(=O)c2cccs2)c(C(=O)OCC(=O)NCc2ccco2)cc1OC	none
O=C1C=C(O)c2cccc3cccc1c23	none (no result: RBBP9 inh)
COc1ccc(CCNC(=O)c2nnc(Cc3ccc(Cl)cc3)o2)cc1OC	pPAFAH FP inh 28
CC(C)Oc1cc(NC(=O)CS(=O)(=O)CC(=O)N(C)C)c(Cl)cc1Cl	none
COc1ccc(N(C(=O)CNC(=O)c2ccco2)C(C(=O)NC2CCCCC2)c2ccco2)cc1 (stereo not given)	PAFAH1B2 FP inh 25.6
Cc1ccc(SCCC(=O)NCCSCc2ccccc2C)cc1	PAFAH1B2 FP inh 42
Cc1ccc(NS(=O)(=O)c2cc(C(=O)NCCSc3ccc(C)cc3)ccc2C)cc1	none
COc1ccc(S(=O)(=O)NCC(=O)O)cc1C(=O)NC1CCCCC1	none
CCOC(=O)c1c(C)nc2c(c1-c1ccccc1)C(=O)CCC2	none
CCC1CCC(C(=O)NC(C(=O)NCCc2ccc(S(N)(=O)=O)cc2)C(C)C)CC1 (stereo not given)	none (no result: RBBP9 inh)
COc1ccc(CN(C)CC(=O)Nc2sc3c(c2C#N)CCC3)c(OC)c1	PAFAH1B2 FP inh 24.2
O=C(NCC1COCCO1)c1cc(COc2c(F)cccc2F)on1 (stereo not given)	pPAFAH FP inh 25 (no result: RBBP9 inh)
O=C(CN1C(=O)C2CCCCC2C1=O)OCC(=O)c1ccc(Cl)s1 (stereo not given)	pPAFAH FP inh 26, PAFAH2 inh 40
O=c1oc(-c2ccco2)nc2ccccc12	none
O=c1cc(-c2ccc(Cl)c(Cl)c2)[nH][nH]1	pPAFAH FP inh 26
Cc1cccc(NS(=O)(=O)c2cc(C(=O)NCCC3=CCCCC3)ccc2Cl)c1	PAFAH1B2 FP inh 25
CN(CC(=O)Nc1ccc(C#N)cc1)Cc1ccc(Cl)cc1	PAFAH1B2 FP inh 31
O=C(O)c1ccc2oc(=O)c(S(=O)(=O)c3ccc(F)cc3)cc2c1	PAFAH2 inh 45, PAFAH1B2 FP inh 32 (no result: RBBP9 inh)
CC(C)(C)c1ccc(OCC(=O)NNC(=O)Cc2cccs2)cc1	PAFAH1B2 FP inh 26.0
CCC(OC(=O)c1nsc(Cl)c1Cl)C(=O)NC(C)(C)C (stereo not given)	none
CCN(CC)S(=O)(=O)c1cccc(C(=O)NCCc2ccccc2)c1	none
COc1cc(OC)c(C(=O)NC23CC4CC(CC(C4)C2)C3)cc1OC	none (no result: RBBP9 inh)
COc1ccccc1NC1=NCC(=O)N1Cc1ccccc1	none
S=C(NCCc1ccc(Cl)cc1)NC1CCCCC1	PAFAH1B2 FP inh 34 (no result: RBBP9 inh)
C[C@@H](C(=O)OCC(=O)c1ccc(F)c(F)c1)N1C(=O)C2CCCCC2C1=O (stereo not given in full)	pPAFAH FP inh 28 (no result: RBBP9 inh)
Cc1ccc(-n2cccc2/C=C2/C(=N)N3C(=NC2=O)SN=C3S(C)(=O)=O)cc1	PAFAH1B2 FP inh 27.7
COc1ccccc1C(=O)NCCC(=O)Nc1cccc(C)n1	none (no result: RBBP9 inh)
CCCCCC1C(=O)N2C=C(c3ccccc3)c3ccccc3N2C1=O (stereo not given)	none (no result: pPAFAH FP inh, RBBP9 inh)
O=C1C=C(O)c2c(O)cccc2C1=O	pPAFAH FP inh 27 (no result: PAFAH1B3 FP inh, PAFAH2 inh, PAFAH1B2 FP inh, RBBP9 inh)
COc1cc(C=O)ccc1OCCSc1ccc(C)cc1	PAFAH1B2 FP inh 35
COc1ccc(NC(=O)Cc2ccc(C)cc2)c([N+](=O)[O-])c1	none
CS(=O)(=O)C1=NSC2=NC(=O)/C(=C\c3ccc(OS(=O)(=O)c4ccccc4)cc3)C(=N)N21	PAFAH1B2 FP inh 24.9 (no result: RBBP9 inh)
Cc1cccc(C(=O)OCC(=O)NN2C(=O)NC3(CCCCC3)C2=O)c1	none (no result: RBBP9 inh)
Cc1ccc(NS(=O)(=O)c2ccc(CCC(=O)O)cc2)cc1	pPAFAH FP inh 34
Cc1ccc2[nH]c3c(=O)n(CC(=O)NCc4ccco4)ncc3c2c1	none (no result: RBBP9 inh)
CS(=O)(=O)N1CCSC1c1ccc(Br)cc1 (stereo not given)	PAFAH1B2 FP inh 26
Oc1ccc(C23CC4CC(CC(C4)C2)C3)cc1O	PAFAH1B2 FP inh 61 (no result: RBBP9 inh)
COc1ccc(C(=O)Nc2nnc(SCC(=O)NCC3CCCO3)s2)cc1OC (stereo not given)	none (no result: RBBP9 inh)
